# Assay results: publication PMC12804367 (ESMO Open, 2025)
# Values joined by “and” are separate entries in the source; they are usually repeats but may differ in a detail not shown here. Equal entries are not always repeated. “Also recorded” adds a separate entry of the source. Where two headings read alike, the source gives them in different places. Marks after values point to notes of the source that are not given here.
# Tests used:
# kinases = conditions: cited from earlier work
# [1] = Japanese phase I study; cited from earlier work
# Plasma pharmacokinetics = format: in vivo, human
# Outline: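 Dose-escalation patients had blood drawn predose and 0.5, 1, 2, 3, 4, 6 and 24 h post-dose on cycle 1 day 1, and on cycle 1 day 8 for once-daily dosing only. Plasma parameters came from noncompartmental analysis in patients with evaluable plasma concentration data. Values are geometric means with geometric CV%, plus day 8/day 1 accumulation ratios of Cmax and AUC0-24.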
# advanced solid tumors = conditions: cited from earlier work
# [2] = test system: patients with advanced or metastatic solid tumors; test: Safety, tolerability and DLTs; format: in vivo, human; conditions: for Treatment-related AE: decreased appetite / Treatment-related AE: fatigue / Treatment-related AE: hyperglycemia / Treatment-related AE: pruritus / Treatment-related AE: rash: all patients (17)
# Outline: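 3 + 3 escalation starting at 16 mg/day once daily or 24 mg/day intermittent (4 days on/3 days off) in 21-day cycles. AEs graded by CTCAE v5.0. DLTs were selected lab abnormalities or AEs at least possibly drug-related during cycle 1, assessed in patients with a DLT or ≥80% of planned doses taken.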
# [3] = cycle 1 day 1, 16 mg o.d., individual values (N = 2)
# [4] = cycle 1 day 1, 20 mg o.d., N = 6, geometric mean (CV%)
# [5] = cycle 1 day 1, 24 mg intermittent, N = 4, geometric mean (CV%)
# [6] = cycle 1 day 1, 28 mg intermittent, N = 3, geometric mean (CV%)
# [7] = cycle 1 day 8, 16 mg o.d., N = 3, geometric mean (CV%)
# [8] = cycle 1 day 8, 20 mg o.d., N = 6, geometric mean (CV%)
# [9] = all patients (N = 17), any grade
# [10] = all patients (N = 17), grade ≥3
# [11] = dose escalation intermittent 24 mg (n = 4)
smiles,measurement,setting,value
C[C@]1(O)C[C@@](N)(c2ccc(-c3nc4n(c3-c3ccccc3)COc3ccncc3-4)cc2)C1 [TAS-117],Off-target inhibition of kinases,kinases,no observed off-target inhibition of kinases
same,Accumulation of Cmax and AUC0-24,[1],threefold to fourfold
same,"Total exposure per week, 16 mg o.d. compared with 24-mg intermittent dosing",Plasma pharmacokinetics; 16 mg o.d.,higher total exposure per week
same,AUC0-24,Plasma pharmacokinetics; [3],180.7 ng·h/mL and 244.3 ng·h/mL
same,AUC0-last,Plasma pharmacokinetics; [3],180.7 ng·h/mL and 244.3 ng·h/mL
same,Cmax,Plasma pharmacokinetics; [3],12.8 ng/mL and 14.5 ng/mL
same,Tmax,Plasma pharmacokinetics; [3],3.05 h and 20.88 h
same,AUC0-24,Plasma pharmacokinetics; [4],333 (34.7) ng·h/ml
same,AUC0-last,Plasma pharmacokinetics; [4],333 (34.7) ng·h/ml
same,Cmax,Plasma pharmacokinetics; [4],21.5 (29.2) ng/ml
same,Tmax,"Plasma pharmacokinetics; cycle 1 day 1, 20 mg o.d., N = 6, median (range)",2.06 (1.15-6.42) h
same,AUC0-24,Plasma pharmacokinetics; [5],412.8 (30.6) ng·h/ml
same,AUC0-last,Plasma pharmacokinetics; [5],290.5 (86) ng·h/ml
same,Cmax,Plasma pharmacokinetics; [5],23.2 (33.9) ng/ml
same,Tmax,"Plasma pharmacokinetics; cycle 1 day 1, 24 mg intermittent, N = 4, median (range)",2 (1.98-3.65) h
same,AUC0-last,Plasma pharmacokinetics; [6],426.3 (180.7) ng·h/ml
same,Cmax,Plasma pharmacokinetics; [6],48.1 (35.9) ng/ml
same,Tmax,"Plasma pharmacokinetics; cycle 1 day 1, 28 mg intermittent, N = 3, median (range)",2 (0.92-5.65) h
same,AUC0-24,"Plasma pharmacokinetics; cycle 1 day 1, 28 mg intermittent, individual values (n = 2)",754.4 ng·h/mL and 961.1 ng·h/mL
same,AUC0-last,Plasma pharmacokinetics; [7],231.7 (157.2) ng·h/ml
same,Cmax,Plasma pharmacokinetics; [7],33.3 (34.3) ng/ml
same,Tmax,"Plasma pharmacokinetics; cycle 1 day 8, 16 mg o.d., N = 3, median (range)",4.08 (2-5.5) h
same,AUC0-24,"Plasma pharmacokinetics; cycle 1 day 8, 16 mg o.d., individual value (n = 1)",811.3 ^b ng·h/ml
same,AUC0-24,Plasma pharmacokinetics; [8],924 (54.5) ng·h/ml
same,AUC0-last,Plasma pharmacokinetics; [8],924 (54.5) ng·h/ml
same,Cmax,Plasma pharmacokinetics; [8],60.1 (58.8) ng/ml
same,Tmax,"Plasma pharmacokinetics; cycle 1 day 8, 20 mg o.d., N = 6, median (range)",2.33 (1.02-5.58) h
same,Exposure versus dose,"Plasma pharmacokinetics; dose range 16-28 mg, cycle 1 day 1 and day 8",generally increased with increasing doses; also recorded: dose-dependent increases
same,Objective responses,"advanced solid tumors; PIK3CA-mutant endometrial cancer, 1 out of 16 patients",6.3%
same,Objective responses,"advanced solid tumors; ovarian clear cell carcinoma, 3 out of 20 patients",15%
same,Antitumor activity and safety,advanced solid tumors; patients with advanced solid tumors,preliminary antitumor activity and a manageable safety profile
same,DLTs,[2]; 16 mg o.d.,no DLTs
same,Time to resolution of DLT,"[2]; 20 mg o.d., grade 3 neutropenic infection, dose not modified",≤ 6 days
same,DLT event,"[2]; 20 mg o.d., one patient",grade 3 neutropenic infection
same,DLT event,"[2]; 28 mg intermittent dosing, two patients",grade 3 oral mucositis; also recorded: grade 3 stomatitis
same,Time to resolution of DLT (stomatitis),"[2]; 28 mg intermittent, TAS-117 paused, per patient",≤ 6 days and ≤ 7 days
same,Grade ≥3 TRAEs,[2]; 16-mg o.d. dose cohort,33.3%
same,TRAEs,[2]; 16-mg o.d. dose cohort,66.7%
same,TRAEs reported,[2]; 16-mg o.d. dose level,rash (grade 3) and hyperglycemia (grade 2)
same,Grade ≥3 TRAEs,[2]; 20-mg o.d. dose cohort,66.7%
same,TRAEs,[2]; 20-mg o.d. dose cohort,100%
same,Patients with treatment discontinued due to a TRAE,[2]; 20-mg o.d. dose group,50.0%
same,Patients with grade ≥3 TRAEs,"[2]; 20-mg o.d. dose level, out of six",four
same,Any-grade TRAEs,[2]; 24-mg intermittent dose group,50.0%
same,Grade ≥3 TRAEs,[2]; 24-mg intermittent dose group,25.0%
same,Any-grade TRAEs,[2]; 28-mg intermittent dose group,100.0%
same,Grade ≥3 TRAEs,[2]; 28-mg intermittent dose group,66.7%
same,Patients with any TRAE,[2]; DRC 16 mg o.d. (n = 1),0 n (%)
same,Treatment-related AE: decreased appetite,[2]; all grade,17.6%
same,Treatment-related AE: fatigue,[2]; all grade,35.3%
same,Treatment-related AE: hyperglycemia,[2]; all grade,29.4%
same,Treatment-related AE: pruritus,[2]; all grade,29.4%
same,Treatment-related AE: rash,[2]; all grade,58.8%
same,Treatment-related AE: decreased appetite,[2]; grade ≥3,0%
same,Treatment-related AE: fatigue,[2]; grade ≥3,1%
same,Treatment-related AE: hyperglycemia,[2]; grade ≥3,1%
same,Treatment-related AE: pruritus,[2]; grade ≥3,0%
same,Treatment-related AE: rash,[2]; grade ≥3,17.6%
same,Patients with any TRAE,[2]; [9],13 (76.5) n (%)
same,TRAE: Decreased appetite,[2]; [9],3 (17.6) n (%)
same,TRAE: Diarrhea,[2]; [9],3 (17.6) n (%)
same,TRAE: Fatigue,[2]; [9],6 (35.3) n (%)
same,TRAE: Hyperglycemia,[2]; [9],5 (29.4) n (%)
same,TRAE: Nausea,[2]; [9],2 (11.8) n (%)
same,TRAE: Pruritus,[2]; [9],5 (29.4) n (%)
same,TRAE: Rash,[2]; [9],10 (58.8) n (%)
same,TRAE: Rash maculopapular,[2]; [9],2 (11.8) n (%)
same,TRAE: Stomatitis,[2]; [9],3 (17.6) n (%)
same,Patients with any TRAE,[2]; [10],8 (47.1) n (%)
same,TRAE: Fatigue,[2]; [10],1 (5.9) n (%)
same,TRAE: Hyperglycemia,[2]; [10],1 (5.9) n (%)
same,TRAE: Rash,[2]; [10],3 (17.6) n (%)
same,TRAE: Rash maculopapular,[2]; [10],2 (11.8) n (%)
same,TRAE: Stomatitis,[2]; [10],2 (11.8) n (%)
same,Tolerability,"[2]; at the RP2D, 16 mg o.d.","tolerable, with a manageable safety profile; also recorded: tolerable, with a manageable AE profile"
same,Patients with any TRAE,[2]; [11],2 (50.0) n (%)
same,TRAE: Fatigue,[2]; [11],2 (50.0) n (%)
same,TRAE: Hyperglycemia,[2]; [11],1 (25.0) n (%)
same,TRAE: Pruritus,[2]; [11],2 (50.0) n (%)
